Substrate in the series: O=C(CNC(=O)OCc1ccccc1)Oc1ccc([N+](=O)[O-])cc1
The series can be described thus: Michaelis constant against papain. The settings on record: Carica papaya. Summed up:
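Papain activated 45 min at 25 °C in 50 mM phosphate pH 6.2 with 1 mM EDTA and 0.25 mM cysteine, made fresh daily. N-Cbz-Gly p-nitrophenyl ester hydrolysis at 25 °C read at 340 nm (Δε 6000 M⁻¹ cm⁻¹), corrected for nonenzymic hydrolysis. Compounds in acetonitrile or DMF, final <2.5% v/v. Reversible Ki by Lineweaver–Burk; irreversible Ki and k2 by Kitz–Wilson.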

By Km is commonly meant the substrate concentration at which the rate is half of its maximum.

B1: Papain (Carica papaya), P00784 (protein)
chain: MAMIPSISKLLFVAICLFVYMGLSFGDFSIVGYSQNDLTSTERLIQLFESWMLKHNKIYKNIDEKIYRFEIFKDNLKYIDETNKKNNSYWLGLNVFADMSNDEFKEKYTGSIAGNYTTTELSYEEVLNDGDVNIPEYVDWRQKGAVTPVKNQGSCGSCWAFSAVVTIEGIIKIRTGNLNEYSEQELLDCDRRSYGCNGGYPWSALQLVAQYGIHYRNTYPYEGVQRYCRSREKGPYAAKTDGVRQVQPYNEGALLYSIANQPVSVVLEAAGKDFQLYRGGIFVGPCGNKVDHAVAAVGYGPNYILIKNSWGTGWGENGYIRIKRGTGNSYGVCGLYTSSFYPVKN
For the protein B1, the Km worked out at 10.3 µM.
